Reference: ChEMBL document CHEMBL1144660, “Docking and hydropathic scoring of polysubstituted pyrrole compounds with antitubulin activity” (Bioorg Med Chem, 2008)

How the values were obtained:
MDA-MB-435 = experiment: Antiproliferative activity against human MDA-MB-435 cells after 48 hrs by SRB assay; type: functional, cell-based; conditions: MDA-MB-435, 48 h
[1] = Inhibition of tubulin polymerization in rat A10 cells after 18 hrs by indirect immunofluorescence technique; type: cell-based
Summary of the method: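 A-10 cells were exposed to a range of concentrations for 18 hr, fixed, and stained with a β-tubulin antibody for microtubules and with DAPI for DNA. Percent microtubule loss was scored visually at each concentration, averaged over 3 independent experiments, and plotted against concentration to calculate EC50.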

## CCOC(=O)c1[nH]c(Br)c(-c2cccc(OC)c2)c1Br
MDA-MB-435; read-out: IC50
  IC50: 0.278 µM
MDA-MB-435; read-out: Log IC50 (converted)
  IC50: 0.282 µM
[1]
  EC50: 2.4 µM

## COC(=O)c1c(-c2ccc(OC)c(OC)c2)c(-c2ccc(OC)c(OC)c2)cn1CCc1ccc(OC)c(OC)c1
MDA-MB-435; read-out: IC50
  IC50: 10 µM
MDA-MB-435; read-out: Log IC50 (converted)
  IC50: 10 µM
[1]
  EC50: > 50 µM

## CCOC(=O)c1cc(-c2ccc(OC)cc2)c(C(=O)c2ccc(OC)cc2)[nH]1
MDA-MB-435; read-out: IC50
  IC50: 2.6 µM
MDA-MB-435; read-out: Log IC50 (converted)
  IC50: 2.63 µM
[1]
  EC50: > 50 µM

## CCOC(=O)c1[nH]c(C(=O)c2ccc(OC)cc2)c(-c2ccc(OC)cc2)c1Br
MDA-MB-435; read-out: IC50
  IC50: 1.9 µM
MDA-MB-435; read-out: Log IC50 (converted)
  IC50: 1.91 µM
[1]
  EC50: > 50 µM

## CCOC(=O)c1c[nH]c(C(=O)c2ccc(OC)cc2)c1-c1ccc(OC)cc1
MDA-MB-435; read-out: IC50
  IC50: 10 µM
MDA-MB-435; read-out: Log IC50 (converted)
  IC50: 10 µM
[1]
  EC50: > 50 µM

## CCOC(=O)c1[nH]c(Br)c(-c2ccc(Cl)cc2)c1Br
MDA-MB-435; read-out: IC50
  IC50: 0.919 µM
MDA-MB-435; read-out: Log IC50 (converted)
  IC50: 0.912 µM
[1]
  EC50: > 50 µM

## CCOC(=O)c1[nH]c(Br)c(-c2ccc(OC)cc2)c1Br
MDA-MB-435; read-out: IC50
  IC50: 0.361 µM
MDA-MB-435; read-out: Log IC50 (converted)
  IC50: 0.363 µM
[1]
  EC50: 5.1 µM

## CCOC(=O)c1[nH]c(Br)c(-c2ccc3ccccc3c2)c1Br
MDA-MB-435; read-out: IC50
  IC50: 1.4 µM
MDA-MB-435; read-out: Log IC50 (converted)
  IC50: 1.41 µM
[1]
  EC50: 7.5 µM

## CCOC(=O)c1[nH]c(Br)c(-c2ccc(Br)cc2)c1Br
MDA-MB-435; read-out: IC50
  IC50: 0.312 µM
MDA-MB-435; read-out: Log IC50 (converted)
  IC50: 0.309 µM
[1]
  EC50: > 50 µM

## CCOC(=O)c1[nH]c(C(=O)c2ccc(OC)cc2)c(-c2ccc(OC)cc2)c1-c1ccc(OC)cc1
MDA-MB-435; read-out: IC50
  IC50: 4.2 µM
MDA-MB-435; read-out: Log IC50 (converted)
  IC50: 4.27 µM
[1]
  EC50: > 50 µM

## CCOC(=O)c1[nH]c(Br)c(-c2ccccc2)c1Br
MDA-MB-435; read-out: IC50
  IC50: 10 µM
MDA-MB-435; read-out: Log IC50 (converted)
  IC50: 10 µM
[1]
  EC50: > 50 µM

## COc1ccc(C(=O)c2[nH]c(C(=O)c3ccc(OC)cc3)c(-c3ccc(OC)cc3)c2-c2ccc(OC)cc2)cc1
MDA-MB-435; read-out: IC50
  IC50: > 20 µM
MDA-MB-435; read-out: Log IC50 (converted)
  IC50: 200 µM
[1]
  EC50: > 50 µM

## CCOC(=O)c1[nH]c(Br)c(-c2ccc(C)cc2)c1Br
MDA-MB-435; read-out: IC50
  IC50: 2.2 µM
MDA-MB-435; read-out: Log IC50 (converted)
  IC50: 2 µM
[1]
  EC50: > 50 µM

## CCOC(=O)c1cc(-c2ccc(OC)cc2)c(Cl)[nH]1
MDA-MB-435; read-out: IC50
  IC50: 5 µM
MDA-MB-435; read-out: Log IC50 (converted)
  IC50: 5.01 µM
[1]
  EC50: > 50 µM

## CCOC(=O)c1[nH]c(Br)c(-c2ccc(OC)c(OC)c2)c1Br
MDA-MB-435; read-out: Log IC50 (converted)
  IC50: 0.0182 µM

## COc1cc2c(c(OC)c1OC)-c1ccc(OC)c(=O)cc1C(NC(=O)CS)CC2 (centres undefined)
MDA-MB-435; read-out: IC50
  IC50: 2 µM
MDA-MB-435; read-out: Log IC50 (converted)
  IC50: 2 µM

## CCOC(=O)c1[nH]c(Br)c(-c2cc(OC)c(OC)c(OC)c2)c1Br
MDA-MB-435; read-out: IC50
  IC50: 13 µM
MDA-MB-435; read-out: Log IC50 (converted)
  IC50: 12.9 µM
[1]
  EC50: > 50 µM

## CCOC(=O)c1[nH]c(Br)c(-c2cc(OC)c(OC)cc2Br)c1Br
MDA-MB-435; read-out: IC50
  IC50: 1.1 µM
MDA-MB-435; read-out: Log IC50 (converted)
  IC50: 1.12 µM
[1]
  EC50: 7.1 µM

## CCOC(=O)c1[nH]cc(-c2ccc(OC)cc2)c1-c1ccc(OC)cc1
MDA-MB-435; read-out: IC50
  IC50: > 10 µM
MDA-MB-435; read-out: Log IC50 (converted)
  IC50: 100 µM
[1]
  EC50: > 50 µM
